Laboratory results as given in ChEMBL document CHEMBL1641579, “Synthesis and biological evaluation of 7-substituted-1-(3-bromophenylamino)isoquinoline-4-carbonitriles as inhibitors of myosin light chain kinase and epidermal growth factor receptor” (Bioorg Med Chem, 2011).

Legend:
[1] = biological target: Mitogen-activated protein kinase 10 (Homo sapiens) (UniProt P53779); assay: Inhibition of JNK3 assessed as residual activity at 10 uM
Method in brief: (§1)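 Kinase panel screen run as a radioactive activity assay at single compound concentration. Score reported as percent activity remaining relative to DMSO controls (100%).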

[2] = biological target: Serine/threonine-protein kinase Chk2 (Homo sapiens) (UniProt O96017); assay: Inhibition of CHK2 assessed as residual activity at 10 uM; method in brief: as §1
[3] = biological target: Myosin light chain kinase, smooth muscle (Homo sapiens, UniProt Q15746); assay: Inhibition of MLCK by HTRF assay
[4] = biological target: Tyrosine-protein kinase Yes (Homo sapiens) (UniProt P07947); assay: Inhibition of YES1 assessed as residual activity at 10 uM
Method in brief: (§2)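 Panel screen by radioactive kinase assay at a single inhibitor concentration. Score is the percent activity remaining relative to DMSO controls (100%).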

[5] = biological target: Proto-oncogene tyrosine-protein kinase Src (Homo sapiens) (UniProt P12931); assay: Inhibition of Src assessed as residual activity at 10 uM; method in brief: as §2
Sequence of Proto-oncogene tyrosine-protein kinase Src (Homo sapiens) (P12931 2-536 limits assumed): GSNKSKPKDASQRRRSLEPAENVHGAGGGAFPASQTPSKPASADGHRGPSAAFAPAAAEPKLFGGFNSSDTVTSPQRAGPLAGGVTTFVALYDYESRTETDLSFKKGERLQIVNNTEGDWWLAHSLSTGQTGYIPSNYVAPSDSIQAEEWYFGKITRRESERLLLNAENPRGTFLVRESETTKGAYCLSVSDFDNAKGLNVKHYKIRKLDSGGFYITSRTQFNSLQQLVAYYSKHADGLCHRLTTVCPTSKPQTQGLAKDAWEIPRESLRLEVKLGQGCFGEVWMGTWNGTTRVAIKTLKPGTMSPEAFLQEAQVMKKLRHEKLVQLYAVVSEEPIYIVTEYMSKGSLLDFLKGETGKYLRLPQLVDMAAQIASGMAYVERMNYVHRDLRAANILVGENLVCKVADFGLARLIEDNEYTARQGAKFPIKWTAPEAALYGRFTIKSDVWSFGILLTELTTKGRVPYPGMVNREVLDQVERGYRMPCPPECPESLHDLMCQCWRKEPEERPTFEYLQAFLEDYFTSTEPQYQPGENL

[6] = biological target: Ribosomal protein S6 kinase alpha-1 (Homo sapiens) (UniProt Q15418); assay: Inhibition of RSK1 assessed as residual activity at 10 uM; method in brief: as §2
[7] = biological target: Tyrosine-protein kinase CSK (Homo sapiens) (UniProt P41240); assay: Inhibition of CSK assessed as residual activity at 10 uM; method in brief: as §1
[8] = biological target: Calcium/calmodulin-dependent protein kinase type 1 (Homo sapiens) (UniProt Q14012); assay: Inhibition of CAMK1 assessed as residual activity at 10 uM; method in brief: as §1
[9] = biological target: T1, Serine/threonine-protein kinase BRSK2 (Homo sapiens) (UniProt Q8IWQ3); assay: Inhibition of BRSK2 assessed as residual activity at 10 uM; method in brief: as §1
T1 sequence (whole entry): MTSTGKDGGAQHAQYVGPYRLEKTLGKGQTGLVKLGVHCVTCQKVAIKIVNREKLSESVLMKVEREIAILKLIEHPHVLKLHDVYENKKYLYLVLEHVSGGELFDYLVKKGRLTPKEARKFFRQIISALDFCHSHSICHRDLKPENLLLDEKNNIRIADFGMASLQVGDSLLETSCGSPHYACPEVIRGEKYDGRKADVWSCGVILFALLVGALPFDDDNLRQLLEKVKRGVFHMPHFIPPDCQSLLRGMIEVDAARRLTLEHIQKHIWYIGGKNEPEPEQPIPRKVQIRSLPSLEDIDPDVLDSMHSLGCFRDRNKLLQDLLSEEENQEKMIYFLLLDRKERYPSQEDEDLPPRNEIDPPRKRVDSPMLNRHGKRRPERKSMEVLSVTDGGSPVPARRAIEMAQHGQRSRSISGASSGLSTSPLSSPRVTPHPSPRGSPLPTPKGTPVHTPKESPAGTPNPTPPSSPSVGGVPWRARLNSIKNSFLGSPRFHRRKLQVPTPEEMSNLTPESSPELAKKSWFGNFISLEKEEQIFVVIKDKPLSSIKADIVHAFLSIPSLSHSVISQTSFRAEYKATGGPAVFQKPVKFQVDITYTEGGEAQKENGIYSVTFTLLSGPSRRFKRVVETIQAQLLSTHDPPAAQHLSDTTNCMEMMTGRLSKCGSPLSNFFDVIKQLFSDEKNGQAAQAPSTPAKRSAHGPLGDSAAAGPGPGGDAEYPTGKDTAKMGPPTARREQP

[10] = biological target: Mitogen-activated protein kinase kinase kinase 11 (Homo sapiens) (UniProt Q16584); assay: Inhibition of MLK3 assessed as residual activity at 10 uM; method in brief: as §2
Sequence of Mitogen-activated protein kinase kinase kinase 11 (Homo sapiens) (Q16584 whole entry, looked up): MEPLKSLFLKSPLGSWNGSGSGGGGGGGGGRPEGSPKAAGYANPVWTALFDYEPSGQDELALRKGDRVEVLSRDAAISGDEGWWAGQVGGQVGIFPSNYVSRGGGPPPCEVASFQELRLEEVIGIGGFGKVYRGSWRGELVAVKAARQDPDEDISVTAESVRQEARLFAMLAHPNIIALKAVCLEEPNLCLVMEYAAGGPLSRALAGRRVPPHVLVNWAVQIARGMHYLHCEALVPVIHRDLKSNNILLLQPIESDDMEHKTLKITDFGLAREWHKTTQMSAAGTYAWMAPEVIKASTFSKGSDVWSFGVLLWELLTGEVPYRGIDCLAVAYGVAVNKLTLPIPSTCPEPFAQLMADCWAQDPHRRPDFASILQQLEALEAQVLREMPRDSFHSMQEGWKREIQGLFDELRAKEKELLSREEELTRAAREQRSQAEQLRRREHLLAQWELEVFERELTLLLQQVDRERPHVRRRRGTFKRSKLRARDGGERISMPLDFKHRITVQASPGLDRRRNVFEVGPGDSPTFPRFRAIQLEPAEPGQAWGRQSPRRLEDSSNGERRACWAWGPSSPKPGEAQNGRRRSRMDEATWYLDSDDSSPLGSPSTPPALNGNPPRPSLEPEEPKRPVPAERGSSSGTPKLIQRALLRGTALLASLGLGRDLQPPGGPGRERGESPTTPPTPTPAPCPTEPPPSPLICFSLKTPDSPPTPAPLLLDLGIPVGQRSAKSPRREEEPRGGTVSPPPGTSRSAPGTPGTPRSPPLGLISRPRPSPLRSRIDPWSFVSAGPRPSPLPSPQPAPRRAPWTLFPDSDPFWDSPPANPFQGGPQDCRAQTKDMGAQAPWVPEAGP

[11] = biological target: Mitogen-activated protein kinase 8 (Homo sapiens) (UniProt P45983); assay: Inhibition of JNK1 assessed as residual activity at 10 uM; method in brief: as §1
[12] = biological target: T2, NUAK family SNF1-like kinase 1 (Homo sapiens) (UniProt O60285); assay: Inhibition of NUAK1 assessed as residual activity at 10 uM; method in brief: as §2
T2 sequence (whole entry): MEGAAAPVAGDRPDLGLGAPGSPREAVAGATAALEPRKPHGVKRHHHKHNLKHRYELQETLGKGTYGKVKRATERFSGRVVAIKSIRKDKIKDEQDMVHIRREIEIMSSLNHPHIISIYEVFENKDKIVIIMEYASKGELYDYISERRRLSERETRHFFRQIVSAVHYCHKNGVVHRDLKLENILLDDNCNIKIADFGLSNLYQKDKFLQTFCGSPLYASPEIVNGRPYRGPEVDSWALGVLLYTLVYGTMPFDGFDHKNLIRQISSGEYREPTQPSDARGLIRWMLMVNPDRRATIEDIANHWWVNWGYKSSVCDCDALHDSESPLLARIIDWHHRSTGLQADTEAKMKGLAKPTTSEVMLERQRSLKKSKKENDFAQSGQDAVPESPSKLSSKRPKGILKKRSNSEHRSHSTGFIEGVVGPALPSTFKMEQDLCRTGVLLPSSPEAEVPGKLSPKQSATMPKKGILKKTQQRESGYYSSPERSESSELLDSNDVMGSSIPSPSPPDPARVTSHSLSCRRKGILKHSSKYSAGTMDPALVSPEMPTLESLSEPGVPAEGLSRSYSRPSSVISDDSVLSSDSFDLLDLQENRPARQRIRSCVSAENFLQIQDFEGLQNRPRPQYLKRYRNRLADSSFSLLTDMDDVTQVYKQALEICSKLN

[13] = biological target: Serine/threonine-protein kinase N2 (Homo sapiens) (UniProt Q16513); assay: Inhibition of PRK2 assessed as residual activity at 10 uM; method in brief: as §2
Sequence of Serine/threonine-protein kinase N2 (Homo sapiens) (Q16513 whole entry, looked up): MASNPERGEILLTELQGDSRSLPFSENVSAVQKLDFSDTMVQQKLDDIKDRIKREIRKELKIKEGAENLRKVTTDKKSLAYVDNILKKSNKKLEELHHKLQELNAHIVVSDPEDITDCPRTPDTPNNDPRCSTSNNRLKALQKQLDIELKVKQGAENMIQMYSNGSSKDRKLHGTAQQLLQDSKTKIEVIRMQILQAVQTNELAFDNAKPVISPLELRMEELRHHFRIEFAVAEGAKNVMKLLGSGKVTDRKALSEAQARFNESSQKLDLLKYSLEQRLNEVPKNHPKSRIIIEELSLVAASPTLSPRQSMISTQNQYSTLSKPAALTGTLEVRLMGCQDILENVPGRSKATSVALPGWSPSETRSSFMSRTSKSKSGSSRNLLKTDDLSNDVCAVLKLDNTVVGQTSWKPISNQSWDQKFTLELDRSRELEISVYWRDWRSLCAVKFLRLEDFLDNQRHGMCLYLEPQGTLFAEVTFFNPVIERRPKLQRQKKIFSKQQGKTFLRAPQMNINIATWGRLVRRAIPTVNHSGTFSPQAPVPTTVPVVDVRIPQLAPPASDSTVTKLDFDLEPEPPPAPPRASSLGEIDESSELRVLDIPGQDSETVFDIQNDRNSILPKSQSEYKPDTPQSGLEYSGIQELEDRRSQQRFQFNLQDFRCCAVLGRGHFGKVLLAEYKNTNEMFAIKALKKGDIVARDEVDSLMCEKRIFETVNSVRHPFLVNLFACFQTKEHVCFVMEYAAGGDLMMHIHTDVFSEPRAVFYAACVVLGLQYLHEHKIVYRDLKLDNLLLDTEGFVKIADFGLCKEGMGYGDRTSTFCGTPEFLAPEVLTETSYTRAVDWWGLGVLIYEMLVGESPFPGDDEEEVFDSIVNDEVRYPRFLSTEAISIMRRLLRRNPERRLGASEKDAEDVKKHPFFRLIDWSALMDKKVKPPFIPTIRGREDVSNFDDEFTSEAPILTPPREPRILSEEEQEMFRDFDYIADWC

[14] = biological target: SRSF protein kinase 1 (Homo sapiens) (UniProt Q96SB4); assay: Inhibition of SRPK1 assessed as residual activity at 10 uM; method in brief: as §2
[15] = biological target: Insulin receptor (Homo sapiens) (UniProt P06213); assay: Inhibition of IR assessed as residual activity at 10 uM; method in brief: as §1
Sequence of Insulin receptor (Homo sapiens) (P06213 28-758 limits assumed): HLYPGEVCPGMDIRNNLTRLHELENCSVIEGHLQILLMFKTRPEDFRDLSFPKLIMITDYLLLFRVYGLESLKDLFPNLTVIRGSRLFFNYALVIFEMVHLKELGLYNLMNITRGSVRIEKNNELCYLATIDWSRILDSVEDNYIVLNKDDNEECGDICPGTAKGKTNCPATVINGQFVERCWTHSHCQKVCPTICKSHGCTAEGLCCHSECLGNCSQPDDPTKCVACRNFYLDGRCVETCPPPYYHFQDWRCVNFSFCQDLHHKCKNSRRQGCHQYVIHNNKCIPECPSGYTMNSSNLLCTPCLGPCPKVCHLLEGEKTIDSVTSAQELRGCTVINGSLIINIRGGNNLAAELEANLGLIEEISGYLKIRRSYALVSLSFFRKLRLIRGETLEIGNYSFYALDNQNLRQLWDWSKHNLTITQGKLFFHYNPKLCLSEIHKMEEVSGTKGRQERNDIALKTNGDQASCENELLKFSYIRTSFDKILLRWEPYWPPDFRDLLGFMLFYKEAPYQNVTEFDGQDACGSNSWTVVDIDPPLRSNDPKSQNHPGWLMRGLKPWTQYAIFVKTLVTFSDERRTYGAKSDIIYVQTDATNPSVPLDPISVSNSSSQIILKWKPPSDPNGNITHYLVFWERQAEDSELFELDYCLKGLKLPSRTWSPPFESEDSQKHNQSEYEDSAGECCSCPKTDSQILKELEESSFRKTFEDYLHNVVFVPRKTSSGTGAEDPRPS
Sequence of Insulin receptor (Homo sapiens) (P06213 763-1382 limits assumed): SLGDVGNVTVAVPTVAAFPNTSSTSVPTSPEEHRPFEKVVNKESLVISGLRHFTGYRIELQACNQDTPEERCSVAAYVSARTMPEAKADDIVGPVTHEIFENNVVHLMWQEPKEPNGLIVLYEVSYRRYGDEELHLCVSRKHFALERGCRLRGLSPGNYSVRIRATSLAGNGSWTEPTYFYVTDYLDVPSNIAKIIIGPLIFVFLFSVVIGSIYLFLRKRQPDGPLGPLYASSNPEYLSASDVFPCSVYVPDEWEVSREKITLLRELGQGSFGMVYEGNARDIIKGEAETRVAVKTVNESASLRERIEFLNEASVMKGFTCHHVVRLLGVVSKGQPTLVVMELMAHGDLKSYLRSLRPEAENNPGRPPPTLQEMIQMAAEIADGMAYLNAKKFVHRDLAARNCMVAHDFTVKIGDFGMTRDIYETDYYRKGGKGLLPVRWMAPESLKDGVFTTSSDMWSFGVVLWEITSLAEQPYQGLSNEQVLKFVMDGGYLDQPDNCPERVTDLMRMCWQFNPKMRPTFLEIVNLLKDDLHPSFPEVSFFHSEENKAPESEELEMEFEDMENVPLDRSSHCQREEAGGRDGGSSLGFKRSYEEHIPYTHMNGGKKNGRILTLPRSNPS

[16] = biological target: Glycogen synthase kinase-3 beta (Homo sapiens) (UniProt P49841); assay: Inhibition of GSK3-beta assessed as residual activity at 10 uM; method in brief: as §1
[17] = biological target: Mitogen-activated protein kinase 11 (Homo sapiens) (UniProt Q15759); assay: Inhibition of p38beta assessed as residual activity at 10 uM; method in brief: as §2
[18] = biological target: Calcium/calmodulin-dependent protein kinase kinase 2 (Homo sapiens) (UniProt Q96RR4); assay: Inhibition of CAMKKbeta assessed as residual activity at 10 uM; method in brief: as §1
Sequence of Calcium/calmodulin-dependent protein kinase kinase 2 (Homo sapiens) (Q96RR4 2-588 limits assumed): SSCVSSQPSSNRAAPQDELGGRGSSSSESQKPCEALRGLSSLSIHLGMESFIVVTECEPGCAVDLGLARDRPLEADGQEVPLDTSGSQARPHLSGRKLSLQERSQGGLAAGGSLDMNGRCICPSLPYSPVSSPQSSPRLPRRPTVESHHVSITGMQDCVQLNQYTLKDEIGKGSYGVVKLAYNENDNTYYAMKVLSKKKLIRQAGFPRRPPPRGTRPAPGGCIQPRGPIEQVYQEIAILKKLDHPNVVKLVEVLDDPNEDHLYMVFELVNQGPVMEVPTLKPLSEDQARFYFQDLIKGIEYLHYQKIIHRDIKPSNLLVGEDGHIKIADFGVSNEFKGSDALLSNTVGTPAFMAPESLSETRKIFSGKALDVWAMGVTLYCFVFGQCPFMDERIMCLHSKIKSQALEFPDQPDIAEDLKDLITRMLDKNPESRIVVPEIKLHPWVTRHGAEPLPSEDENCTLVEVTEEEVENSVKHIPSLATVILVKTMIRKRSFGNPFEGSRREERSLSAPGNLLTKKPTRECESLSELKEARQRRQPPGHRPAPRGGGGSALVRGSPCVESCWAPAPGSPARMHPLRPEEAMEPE

[19] = biological target: Mitogen-activated protein kinase 3 (Homo sapiens) (UniProt P27361); assay: Inhibition of ERK1 assessed as residual activity at 10 uM; method in brief: as §1
[20] = biological target: Protein kinase C alpha type (Homo sapiens) (UniProt P17252); assay: Inhibition of PKCalpha assessed as residual activity at 10 uM; method in brief: as §2
[21] = biological target: MAP kinase-activated protein kinase 3 (Homo sapiens) (UniProt Q16644); assay: Inhibition of MAPKAPK3 assessed as residual activity at 10 uM; method in brief: as §1
[22] = biological target: Serine/threonine-protein kinase MARK2 (Homo sapiens) (UniProt Q7KZI7); assay: Inhibition of MARK2 assessed as residual activity at 10 uM; method in brief: as §1

Sequence of Mitogen-activated protein kinase 10 (Homo sapiens) (P53779 whole entry): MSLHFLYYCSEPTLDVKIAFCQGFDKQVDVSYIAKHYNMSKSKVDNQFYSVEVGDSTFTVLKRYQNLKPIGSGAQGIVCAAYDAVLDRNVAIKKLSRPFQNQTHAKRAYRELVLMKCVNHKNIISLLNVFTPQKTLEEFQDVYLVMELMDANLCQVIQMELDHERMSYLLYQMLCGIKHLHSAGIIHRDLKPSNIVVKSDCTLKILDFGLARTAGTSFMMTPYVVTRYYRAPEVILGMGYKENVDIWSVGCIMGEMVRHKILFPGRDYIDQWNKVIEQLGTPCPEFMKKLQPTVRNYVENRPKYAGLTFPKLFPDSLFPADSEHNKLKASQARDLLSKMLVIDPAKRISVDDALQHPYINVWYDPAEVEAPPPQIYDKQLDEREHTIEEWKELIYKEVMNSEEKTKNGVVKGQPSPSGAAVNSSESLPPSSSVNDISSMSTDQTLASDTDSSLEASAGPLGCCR

Activity [1] [%] | Activity [2] [%] | IC50 [3] [µM] | Activity [4] [%] | Activity [5] [%] | Activity [6] [%] | Activity [7] [%] | Activity [8] [%] | Activity [9] [%] | Activity [10] [%] | Activity [11] [%] | Activity [12] [%] | Activity [13] [%] | Activity [14] [%] | Activity [15] [%] | Activity [16] [%] | Activity [17] [%] | Activity [18] [%] | Activity [19] [%] | Activity [20] [%] | Structure (SMILES) | also measured
83 | 51 | 23.6 | 32 | 61 | 79 | 85 | 25 | 75 | 86 | 91 | 100 | 100 | 55 | 77 | 78 | 95 | 91 | 83 | 69 | CN(C)C/C=C/C(=O)Nc1ccc2c(C#N)cnc(Nc3cccc(Br)c3)c2c1 | Activity [21]: 75%; Activity [22]: 90%
95 | 53 | 8.7 | 36 | 49 | 84 | 81 | 14 | 100 | 87 | 99 | 94 | 90 | 58 | 95 | 100 | 100 | 87 | 85 | 71 | CN1CCN(CCC(=O)Nc2ccc3c(C#N)cnc(Nc4cccc(Br)c4)c3c2)CC1 | Activity [21]: 91%; Activity [22]: 100%
100 | 56 | 25.1 | 36 | 60 | 84 | 89 | 15 | 75 | 100 | 97 | 86 | 98 | 72 | 93 | 100 | 100 | 92 | 93 | 70 | CN(C)CCCC(=O)Nc1ccc2c(C#N)cnc(Nc3cccc(Br)c3)c2c1 | Activity [21]: 96%; Activity [22]: 100%
